Reference: ChEMBL document CHEMBL3860040, “Purine-Type Compounds Induce Microtubule Fragmentation and Lung Cancer Cell Death through Interaction with Katanin” (J Med Chem, 2016)
One block for each molecule: values may come before it. Calls of active or inactive are those of the source. The calls are words filed in the database; no cut-off is given here.

Columns and labels:
[1] = Cytotoxicity against human NCI-H1975 cells harboring EGFR T790M mutant assessed as decrease in cell viability after 72 hrs by MTT assay; format: functional, cell-based; conditions: NCI-H1975, 72 h
[2] = target: Katanin p80 WD40 repeat-containing subunit B1 (Homo sapiens) (UniProt Q9BVA0); assay: Binding affinity to katanin p80 subunit in human NCI-H1975 cell lysate using biotin-labeled compound preincubated for 24 hrs followed by streptavidin-conjugated beads addition measured after 2 hrs by immunoblot analysis; format: cell-free
Chain of Katanin p80 WD40 repeat-containing subunit B1 (Homo sapiens) (Q9BVA0 whole entry): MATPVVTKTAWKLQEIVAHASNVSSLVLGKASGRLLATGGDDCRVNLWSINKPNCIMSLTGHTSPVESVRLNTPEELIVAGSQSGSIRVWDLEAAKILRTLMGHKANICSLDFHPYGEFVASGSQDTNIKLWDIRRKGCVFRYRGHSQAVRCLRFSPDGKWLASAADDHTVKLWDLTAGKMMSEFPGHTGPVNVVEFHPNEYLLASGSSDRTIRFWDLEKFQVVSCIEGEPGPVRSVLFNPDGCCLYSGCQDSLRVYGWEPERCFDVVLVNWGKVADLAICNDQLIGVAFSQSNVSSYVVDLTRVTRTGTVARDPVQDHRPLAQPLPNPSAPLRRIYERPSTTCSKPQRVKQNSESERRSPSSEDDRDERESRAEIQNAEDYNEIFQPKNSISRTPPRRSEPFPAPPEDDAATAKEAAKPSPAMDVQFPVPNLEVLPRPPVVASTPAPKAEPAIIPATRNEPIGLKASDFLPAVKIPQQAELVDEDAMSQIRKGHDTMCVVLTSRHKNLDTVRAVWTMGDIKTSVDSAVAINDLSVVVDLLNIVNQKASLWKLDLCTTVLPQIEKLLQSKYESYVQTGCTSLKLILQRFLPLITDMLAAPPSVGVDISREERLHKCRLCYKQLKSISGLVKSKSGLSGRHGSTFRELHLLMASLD
In short: (§1)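 H1975 lysate incubated 24 h with biotinylated probe or with a purine-free linker as control. Bound proteins detected by immunoblot; three independent experiments.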

[3] = target: Katanin p60 ATPase-containing subunit A1 (Homo sapiens) (UniProt O75449); assay: Binding affinity to katanin p60 subunit in human NCI-H1975 cell lysate using biotin-labeled compound preincubated for 24 hrs followed by streptavidin-conjugated beads addition measured after 2 hrs by immunoblot analysis; format: cell-free; in short: as §1
Chain of Katanin p60 ATPase-containing subunit A1 (Homo sapiens) (O75449 whole entry, the tested form may be a part): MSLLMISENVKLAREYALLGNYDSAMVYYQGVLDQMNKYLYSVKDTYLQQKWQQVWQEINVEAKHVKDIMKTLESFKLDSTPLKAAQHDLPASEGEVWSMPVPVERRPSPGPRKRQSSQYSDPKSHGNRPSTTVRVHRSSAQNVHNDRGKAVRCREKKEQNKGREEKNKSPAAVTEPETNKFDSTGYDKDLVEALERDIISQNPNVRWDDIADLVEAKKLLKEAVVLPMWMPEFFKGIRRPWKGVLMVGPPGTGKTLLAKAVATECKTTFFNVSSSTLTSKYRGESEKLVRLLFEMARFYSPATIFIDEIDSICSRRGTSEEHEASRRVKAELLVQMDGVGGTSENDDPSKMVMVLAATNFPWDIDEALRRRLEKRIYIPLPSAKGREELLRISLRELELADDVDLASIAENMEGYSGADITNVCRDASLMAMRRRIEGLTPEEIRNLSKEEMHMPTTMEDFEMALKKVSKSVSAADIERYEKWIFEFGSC

[4] = target: Katanin p60 ATPase-containing subunit A1 (Homo sapiens) (UniProt O75449); assay: Induction of katanin p60 subunit-mediated JNK signaling pathway activation assessed as increase in phosphorylation level at T183/Y185 residues in human NCI-H1975 cells at 300 nM after 6 to 12 hrs by immunoblot analysis; format: cell-based
In short: (§2)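 H1975 cells treated with 300 nM for 6 h and 12 h, lysed, and phospho-JNK and phospho-c-Jun detected by immunoblot with ECL. Three independent experiments.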

[5] = target: Katanin p60 ATPase-containing subunit A1 (Homo sapiens) (UniProt O75449); assay: Induction of katanin p60 subunit-mediated microtubule fragmentation in human NCI-H1975 cells assessed as alpha-tubulin level in soluble form at 300 nM after 1 hr by immunoblot analysis (reference value: 37%); format: cell-based
[6] = target: Katanin p60 ATPase-containing subunit A1 (Homo sapiens) (UniProt O75449); assay: Induction of katanin p60 subunit-mediated JNK signaling pathway activation in human NCI-H1975 cells assessed as increase in c-Jun phosphorylation at S63 residues at 300 nM after 9 hrs by phospho-kinase antibody array method; format: cell-based
In short: (§3)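 H1975 cells seeded overnight, exposed to 300 nM for 9 h; DMSO-treated cells as controls. Lysates rocked 30 min at 4 °C and spun at 14,000×g for 30 min. Equal BCA-quantified protein applied to a human phospho-kinase antibody array; spot density measured by densitometry.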

[7] = target: Katanin p60 ATPase-containing subunit A1 (Homo sapiens) (UniProt O75449); assay: Induction of katanin p60 subunit-mediated microtubule fragmentation in human NCI-H1975 cells assessed as alpha-tubulin level in polymer form at 300 nM after 1 hr by immunoblot analysis (reference value: 63%); format: cell-based
[8] = target: Katanin p60 ATPase-containing subunit A1 (Homo sapiens) (UniProt O75449); assay: Induction of katanin p60 subunit-mediated microtubule fragmentation in human NCI-H1975 cells assessed as alpha-tubulin level in polymer form at 600 nM after 1 hr by immunoblot analysis (reference value: 63%); format: cell-based
[9] = target: Katanin p60 ATPase-containing subunit A1 (Homo sapiens) (UniProt O75449); assay: Induction of katanin p60 subunit-mediated microtubule fragmentation in human NCI-H1975 cells assessed as alpha-tubulin level in soluble form at 300 nM after 12 hrs by gel filtration chromatography/immunoblot analysis; format: cell-based
In short: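 H1975 cells treated with 300 nM or vehicle for 12 h; soluble extracts made in IP lysis buffer. Run on a Toyopearl HW-65F gel filtration column equilibrated in IP lysis buffer, collecting 0.5 mL fractions. Fractions separated by 10% SDS–PAGE and α-tubulin detected by immunoblot.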

[10] = target: Katanin p60 ATPase-containing subunit A1 (Homo sapiens) (UniProt O75449); assay: Induction of katanin p60 subunit-mediated microtubule fragmentation in human NCI-H1975 cells at 300 nM after 12 hrs by DAPI staining based confocal laser microscopy; format: cell-based
In short: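 H1975 cells treated 12 h, fixed in 3.7% cold paraformaldehyde and permeabilized with 0.1% Triton X-100. Stained with anti-α-tubulin at 37 °C for 1 h, then FITC secondary (1:100) at 37 °C for 1 h. Mounted with DAPI and imaged by confocal microscopy.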

[11] = target: Katanin p60 ATPase-containing subunit A1 (Homo sapiens) (UniProt O75449); assay: Induction of katanin p60 subunit-mediated JNK signaling pathway activation in human NCI-H1975 cells assessed as increase in JNK phosphorylation at T183/Y185 and T221/Y223 residues at 300 nM after 9 hrs by phospho-kinase antibody array method; format: cell-based; in short: as §3
[12] = target: Katanin p60 ATPase-containing subunit A1 (Homo sapiens) (UniProt O75449); assay: Induction of katanin p60 subunit-mediated JNK signaling pathway activation assessed as increase in c-Jun phosphorylation level at S63 residues in human NCI-H1975 cells at 300 nM after 6 to 12 hrs by immunoblot analysis; format: cell-based; in short: as §2
[13] = target: Katanin p60 ATPase-containing subunit A1 (Homo sapiens) (UniProt O75449); assay: Induction of katanin p60 subunit-mediated microtubule fragmentation in human NCI-H1975 cells assessed as alpha-tubulin level in soluble form at 600 nM after 1 hr by immunoblot analysis (reference value: 37%); format: cell-based

SMILES: CCCCOc1ccc(-c2nc(C(N)=O)c3[nH]c(=O)n(-c4ccccc4OC)c3n2)cc1
- IC50 [1]: 4.66 µM

SMILES: CCOc1ccc(-c2nc(C(N)=O)c3[nH]c(=O)n(-c4cccc(C(=O)O)c4)c3n2)cc1
- IC50 [1]: 7.91 µM

SMILES: CCOc1ccc(-c2nc(C(N)=O)c3[nH]c(=O)n(-c4cccc(C(=O)NCCCCCNC(=O)OC(C)(C)C)c4)c3n2)cc1
- IC50 [1]: > 10 µM

SMILES: COC(=O)c1cccc(-n2c(=O)[nH]c3c(C(N)=O)nc(-c4ccc(-c5ccccc5)cc4)nc32)c1
- IC50 [1]: > 20 µM

- Activity [2]: Active
- Activity [3]: Active
SMILES: CCOc1ccc(-c2nc(C(N)=O)c3[nH]c(=O)n(-c4cccc(C(=O)NCCCCCNC(=O)CCCC[C@@H]5SC[C@@H]6NC(=O)N[C@@H]65)c4)c3n2)cc1
- IC50 [1]: 26.3 µM

- Activity [4]: Active
- Activity [5]: 68%
- Activity [6]: Active
- Activity [7]: 32%
- Activity [8]: 25%
- Activity [9]: Active
- Activity [10]: Active
- Activity [11]: Active
- Activity [12]: Active
- Activity [13]: 75%
SMILES: CCOc1ccc(-c2nc(C(N)=O)c3[nH]c(=O)n(-c4ccccc4OC)c3n2)cc1

SMILES: CCCCCCOc1ccc(-c2nc(C(N)=O)c3[nH]c(=O)n(-c4ccccc4OC)c3n2)cc1
- IC50 [1]: > 5 µM
